This is a sample that favours compounds with a hit; in the whole collection about 2.1% have one here.
Wee1 stabilizer: inhibitors of human Wee1 degradation; hit rate 1.2% among 220,000; reporter increase, % at 5 µM; AID 1321; P30291; HeLa Luc-Wee1K328M stability, luciferase luminescence; 100% = proteasome inhibitor MG132 effect;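 active = activation above the mean of all tested compounds plus 3 SD, set per screening run, cut at about 8.8% in these data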;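 also: cells exposed to compound for 20 h before luminescence read; 0% = DMSO alone and 100% = MG132 at 30 µM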
Calpain2 inh: inhibitors of pig calpain II; purified calpain II, fluorogenic peptide substrate, 30 min; inhibition, % at 16 µM; hit rate 0.37% among 220,000; AID 1236;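 active = inhibition above about 50%, limit read from the data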
Pf gamet viab: inhibitors of late stage P. falciparum gametocyte viability; hit rate 0.065% among 150,000; P. falciparum stage V gametocytes, ATP luminescence, 24 h; inhibition, % at 10.9 µM;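 active = inhibition above the mean plus 3 SD of compounds within the control limits, set per campaign, cut at about 38% in these data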;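 also: 0% = DMSO wells and 100% = medium only without gametocytes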
L929 necroptosis: L929 zVAD cell death inhibition. L929 zVAD necroptosis rescue, ATP luminescence, 24 h; with zVAD 60 µM. viability rescue, % at 10 µM. hit rate 0.38% among 220,000. AID 1377;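 active = activation, scaled between plate controls, above about 75%, limit read from the data; inactive = activation under that limit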;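 also: 0% = zVAD with DMSO and 100% = DMSO alone without zVAD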
TNF necrop inh: TNF-alpha cell death inhibition in Jurkat FADD-/- cells; Jurkat FADD-/- TNF necroptosis rescue, ATP luminescence, 24 h; 0 = TNF only, 100 = no-TNF cells; activation (protection from cell death), % at 10 µM; hit rate 0.068% among 220,000;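 active = activation, meaning protection from cell death, of at least 50% relative to plate controls; inactive = activation below 50%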;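 also: necroptosis triggered by 40 ng/mL TNF-alpha added together with compound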
RBBP9 inh: human RBBP9 hydrolase inhibition | O75884 | recombinant RBBP9, FP-Rh probe fluorescence polarization | inhibition, % at 7.94 µM | hit rate 0.2% among 220,000;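 active = inhibition above the campaign mean of all tested compounds plus 3 SD, cut at about 14% in these data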;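 also: plate controls were DMSO wells with RBBP9 for no effect and wells lacking RBBP9 protein for full effect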
Target sequence (O75884 whole entry, looked up): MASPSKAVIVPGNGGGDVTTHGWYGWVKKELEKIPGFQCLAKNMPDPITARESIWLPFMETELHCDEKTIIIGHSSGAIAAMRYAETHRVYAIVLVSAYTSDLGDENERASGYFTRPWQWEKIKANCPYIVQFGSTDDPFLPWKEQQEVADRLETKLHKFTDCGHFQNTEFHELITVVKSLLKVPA
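System: RBBP9 protein / Buffer or medium: Tris/NaCl buffer pH 8.0 with 0.1% Pluronic / Probe or stimulus: Serine-hydrolase probe FP-Rh, 375 nM pre-mixing / Dosing: 7.94 µM single dose, 0.794% DMSO / Times: enzyme-compound preincubation 30 min, then probe labeling 45 min, 25 °C / Technique: fluorescence polarization (mP), excitation 525 nm, emission 598 nm / Replication: singlicate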
An asterisk follows results filed as active.

Cc1[nH]n(-c2nc(-c3ccc(Cl)cc3)cs2)c(=O)c1N=Nc1ccc(O)cc1 was read as Wee1 stabilizer -1, Calpain2 inh -167, Pf gamet viab -26, L929 necroptosis -1, TNF necrop inh -11 and RBBP9 inh -8.
For O=C1NC(=Nc2ccccc2)SC1Cc1cccc(Cl)c1Cl (stereo not drawn) the results were Wee1 stabilizer -3, Calpain2 inh -2, L929 necroptosis 1, TNF necrop inh 79* and RBBP9 inh 3.
COc1cc(NS(=O)(=O)c2ccc(NC(=S)NC(=O)c3sc4ccccc4c3Cl)cc2)nc(OC)n1 was read as Wee1 stabilizer -1, Calpain2 inh 58*, Pf gamet viab -5, L929 necroptosis 1, TNF necrop inh 3 and RBBP9 inh -7.
`O=C(NCCCCNC(=O)C1CCCC1)C1CCCC1` gave Wee1 stabilizer -1, Calpain2 inh -6, L929 necroptosis 0, TNF necrop inh -1 and RBBP9 inh -7.
For COc1ccc(Cn2nc(-c3ccccc3)c(N3CCCCC3)cc2=O)cc1 the results were Wee1 stabilizer -2, Calpain2 inh 72*, L929 necroptosis 0, TNF necrop inh -1 and RBBP9 inh -9.
`Cc1c(=O)n(OCc2ccccc2F)c2ccccc2[n+]1[O-]` gave Wee1 stabilizer -1, Calpain2 inh 73*, L929 necroptosis 0, TNF necrop inh -2 and RBBP9 inh 1.
Screening Cc1ccc2nc(CSc3nc(C)ccc3C#N)[nH]c2c1 returned Wee1 stabilizer 5, Calpain2 inh -47, L929 necroptosis 0, TNF necrop inh 2 and RBBP9 inh 0.
`CCN(CC)c1ccc(/C=N/NC(=O)c2ccc([N+](=O)[O-])cc2)cc1` gave Wee1 stabilizer 2, Calpain2 inh -7, Pf gamet viab -18, L929 necroptosis 19, TNF necrop inh 1 and RBBP9 inh -1.
Screening O=C1NC(Cc2c[nH]c3ccccc23)C(=O)N1CCOc1ccc(F)cc1 (stereo not drawn) returned Wee1 stabilizer -2, Calpain2 inh 7, Pf gamet viab -21, L929 necroptosis 7, TNF necrop inh 65* and RBBP9 inh -9.
Clc1ccc(/C=C/c2ncc3ccccn23)cc1 was read as Wee1 stabilizer 2, Calpain2 inh inactive, L929 necroptosis -1, TNF necrop inh -4 and RBBP9 inh 1.
O=C(Nc1nnc(COc2ccc(Cl)cc2)s1)c1ccco1 was read as Wee1 stabilizer 9.8*, Calpain2 inh 0, Pf gamet viab 3, L929 necroptosis 2, TNF necrop inh 0 and RBBP9 inh -3.
For CCOC1(/N=C(\C)NS(=O)(=O)c2ccc(Cl)cc2)C(C)=CC(=O)C=C1C the results were Wee1 stabilizer 3, Calpain2 inh -6, Pf gamet viab 3, L929 necroptosis 1, TNF necrop inh 0 and RBBP9 inh -4.
`O=C1NC(=Nc2ccccc2)SC1Cc1ccccc1` (stereo not drawn) gave Wee1 stabilizer 1, Calpain2 inh -17, Pf gamet viab -9, L929 necroptosis 4, TNF necrop inh 9 and RBBP9 inh -3.
`CCOC(=O)c1ccc(CC(=O)c2ccc(O)c(O)c2O)o1` gave Wee1 stabilizer 0, Calpain2 inh 58*, L929 necroptosis 0, TNF necrop inh -2 and RBBP9 inh -16.
For Nc1nonc1-c1noc(CCCCCN2C(=O)c3ccccc3C2=O)n1 the results were Wee1 stabilizer 2, Calpain2 inh 51*, L929 necroptosis 0, TNF necrop inh -1 and RBBP9 inh -2.
Screening Cc1ccc(CN2CCCC(CO)(Cc3ccccc3C)C2)s1 (stereo not drawn) returned Wee1 stabilizer 8.9*, Calpain2 inh 9, L929 necroptosis -1, TNF necrop inh 0 and RBBP9 inh -8.
Cn1cc(-c2nnc(-c3ccccc3)o2)c2ccccc21 was read as Wee1 stabilizer 10*, Calpain2 inh inactive, L929 necroptosis 1, TNF necrop inh -1 and RBBP9 inh -8.
Screening O=C(COC(=O)c1ccccc1NC(=O)C1CC1)c1ccc2c(c1)OCCO2 returned Wee1 stabilizer -3, Calpain2 inh 16, L929 necroptosis 0, TNF necrop inh -1 and RBBP9 inh -4.
CCN1CCc2c(sc(NC(=O)Nc3ccc(Cl)c(Cl)c3)c2C(N)=O)C1 was read as Wee1 stabilizer -2, Calpain2 inh -200, Pf gamet viab -5, L929 necroptosis 66, TNF necrop inh 11 and RBBP9 inh 2.
For Cc1sc(NC(=O)c2ccco2)c(CN2CCN(Cc3ccccc3)CC2)c1C the results were Wee1 stabilizer 1, Calpain2 inh -132, Pf gamet viab 2, L929 necroptosis 2, TNF necrop inh 2 and RBBP9 inh 3.
For CS(=O)(=O)c1ccc(Cl)c(NC(=O)CCc2ccccc2)c1 the results were Wee1 stabilizer 2, Calpain2 inh 10, Pf gamet viab -7, L929 necroptosis 2, TNF necrop inh 1 and RBBP9 inh -2.
For Clc1ccc(-c2ccc(SCc3ccccn3)nn2)cc1 the results were Wee1 stabilizer 10*, Calpain2 inh 4, Pf gamet viab 2, L929 necroptosis 0, TNF necrop inh 2 and RBBP9 inh -11.
Screening O=C1c2cccc(Sc3ccccc3)c2C(=O)c2c(Sc3ccccc3)cccc21 returned Wee1 stabilizer -1, Calpain2 inh 50*, Pf gamet viab 8, L929 necroptosis 1, TNF necrop inh 2 and RBBP9 inh -1.
For CCNc1nc(N)c(C(=O)c2ccc(Cl)s2)s1 the results were Wee1 stabilizer 10*, Calpain2 inh 33, L929 necroptosis 0, TNF necrop inh 5 and RBBP9 inh -4.
`CC(C)CN(C(=O)COC(=O)c1c(Cl)ccc(Cl)c1Cl)C1CCS(=O)(=O)C1` (stereo not drawn) gave Wee1 stabilizer 8.8*, Calpain2 inh 7, L929 necroptosis 0, TNF necrop inh 0 and RBBP9 inh 4.
`CC(C)(C)c1ccc(C(=O)N/C(=C\c2cccc([N+](=O)[O-])c2)C(=O)Nc2cccc(C(=O)O)c2)cc1` gave Pf gamet viab -19.
O=C(CN1CCCCCCC1)Nc1ccc(Cl)cc1Cl was read as Wee1 stabilizer -2, Calpain2 inh 88*, Pf gamet viab -24, L929 necroptosis 6, TNF necrop inh 2 and RBBP9 inh 4.
For CC1CCCCC12NC(=O)N(CC(=O)NC(=O)NCc1ccco1)C2=O (stereo not drawn) the results were Wee1 stabilizer 0, Calpain2 inh -67, Pf gamet viab 7, L929 necroptosis 1, TNF necrop inh -1 and RBBP9 inh 1.
`O=C(Oc1ccc2c(-c3ccccc3)cc(=O)oc2c1)C1CCCCC1` gave Wee1 stabilizer 3, Calpain2 inh 56*, Pf gamet viab -16, L929 necroptosis 1, TNF necrop inh -4 and RBBP9 inh -11.
